# CHRM4 agonist: agonists of human muscarinic M4 receptor (CHRM4); CHO-K1 hM4/Gqi5, Fluo-8 calcium fluorescence; vehicle 0%, full acetylcholine response 100%; P08173; activation, % at 3 µM; 360,000 tested, 0.14% active; AID 624127;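 active means activation above the run mean over all test wells plus 3 SD, cut at about 32% in these data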;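 further: peak over basal fluorescence ratio per well then scaled between controls; 0% = DMSO wells and 100% = acetylcholine at EC100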
# M5 PAM: CHRM5 positive allosteric modulation; CHO-K1 hM5, Fluo-8 calcium, ACh EC20 PAM; 0% = ACh EC20, 100% = ACh EC100; activation, % at 3 µM; 360,000 tested, 0.3% active; AID 624038;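 active means activation above the run cutoff, the mean activation of all test compounds plus 3 SD, cut at about 18% in these data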
# Target sequence (P08912 whole entry, looked up): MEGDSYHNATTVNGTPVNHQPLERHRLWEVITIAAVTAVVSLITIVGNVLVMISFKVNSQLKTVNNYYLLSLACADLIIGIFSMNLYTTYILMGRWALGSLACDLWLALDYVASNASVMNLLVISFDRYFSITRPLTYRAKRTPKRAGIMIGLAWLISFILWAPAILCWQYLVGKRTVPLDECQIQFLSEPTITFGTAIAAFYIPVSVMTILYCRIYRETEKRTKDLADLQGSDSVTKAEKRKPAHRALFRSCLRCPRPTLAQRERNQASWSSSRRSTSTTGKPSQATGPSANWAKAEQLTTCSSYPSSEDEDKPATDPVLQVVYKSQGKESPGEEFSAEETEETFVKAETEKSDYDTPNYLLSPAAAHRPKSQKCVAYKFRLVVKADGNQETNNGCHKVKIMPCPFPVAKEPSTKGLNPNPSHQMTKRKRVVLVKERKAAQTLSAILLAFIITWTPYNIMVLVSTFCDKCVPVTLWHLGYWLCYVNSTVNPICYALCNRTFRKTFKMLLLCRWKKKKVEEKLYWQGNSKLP
#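 system = human M5 receptor in CHO-K1 cells | compound = one concentration, 3 µM final (nominal) | schedule = Post-acetylcholine fluorescence recording 140 s | signal = Fluo-8 calcium dye fluorescence, kinetic read | benchmarks = low control EC20 acetylcholine (0%), high control EC100 acetylcholine (100%) | repeats = singlicate, one well per test compound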
# CHRM5 agonist: CHRM5 agonism in calcium assay; AID 624037; activation, % at 3 µM; P08912; 360,000 tested, 0.19% active; CHO-K1 hM5 cells, Fluo-8 calcium fluorescence; 0% DMSO wells, 100% maximal acetylcholine response;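 active means activation above the run's mean over test compounds plus 3 SD, cut at about 23% in these data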;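 further: signal is peak over basal fluorescence ratio across the kinetic read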
# M4 PAM: positive allosteric modulators of human muscarinic M4 receptor; P08173; CHO-K1 hM4/Gqi5, Fluo-8 calcium fluorescence, ACh EC20; 0% = ACh EC20, 100% = maximal ACh; activation, % at 3 µM; 360,000 tested, 0.4% active;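 active means activation above its plate's cutoff, the mean activation of sample wells plus 3 SD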
# M4 antag: CHRM4 antagonism in calcium assay; AID 624125; P08173; 360,000 tested, 0.73% active; CHO-hM4 cells, ACh EC80, Fluo-8 calcium fluorescence; inhibition, % at 3 µM;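 active means inhibition above its plate's cutoff, the mean inhibition of sample wells plus 3 SD, cut at about 27% in these data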;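 further: 0% = acetylcholine EC80 with DMSO and 100% = DMSO without agonist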
# M5 antag: antagonists of human muscarinic M5 receptor (CHRM5) | P08912 | CHO-hM5 cells, Fluo-8 calcium fluorescence, ACh EC80 | inhibition, % at 3 µM | 360,000 tested, 0.59% active | AID 624040;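 active means inhibition above a per-plate cutoff, the mean of that plate's test compounds plus 3 SD, cut at about 27% in these data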;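 further: 0% = acetylcholine EC80 with DMSO and 100% = DMSO without agonist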
# * hit, by the source's call. In the library only some 1.9% were active in any assay of this set; here they are far more common.
SMILES,CHRM4 agonist,M5 PAM,CHRM5 agonist,M4 PAM,M4 antag,M5 antag
COC(=O)c1ccccc1S(=O)(=O)N1CCC(C(=O)NCc2ccco2)CC1,0.8,10.9,0.0,23.4*,-4.2,1.2
CC(=O)Nc1ccc(Sc2ccc([N+](=O)[O-])o2)cc1,-0.4,-10.2,-3.4,5.3,3.8,14.1
COC(=O)c1ccc(/C=C(\C#N)c2nc3ccccc3s2)cc1,5.8,1.0,3.8,2.2,-1.8,-5.8
CC(C)c1ccc(CN2CCC(Oc3ccc(C(=O)N4CCCC4)cc3)CC2)cc1,4.5,-11.0,-7.0,-13.9,31.4*,29.8*
O=C(Nc1nccs1)Oc1ccccc1,1.4,-1.1,-2.9,28.3*,-13.6,-2.2
O=C(NCc1ccccc1)NC(=O)c1ccc(Cl)cc1,0.5,18.8*,-0.3,0.9,-7.2,-7.6
O=C(COC(=O)Cc1cccs1)Nc1ccc(OC(F)(F)F)cc1,0.5,1.9,-0.1,-1.2,-0.1,3.2
CC(C)(C)C(=O)N1CCN(C(c2ccccc2)c2ccccc2)CC1,-2.1,-3.5,-11.4,-7.4,10.4,6.6
CC(OCCN1CCCC1)(c1ccc(F)cc1)c1ccc(F)cc1,4.0,-19.8,-7.3,-37.9,46.7*,35.8*
O=C(CSCc1ccccc1)NNc1c(F)c(F)cc(F)c1F,-0.2,-0.8,-0.6,1.1,-14.2,-4.3
CC(C)OCCCN(C)C1CCN(S(=O)(=O)c2ccc(-c3cc(C(F)(F)F)no3)s2)CC1,7.1,-8.9,-6.8,-21.1,53.3*,9.3
O=C(NC1CC1)C1CCN(C2CCN(C(=O)/C=C/c3cccc(F)c3F)CC2)CC1,0.5,2.6,-5.0,8.9,-11.3,5.4
COc1ccc(NC(=O)Nc2cccc([N+](=O)[O-])c2)cc1Cl,14.6,-18.6,4.7,-11.6,13.6,30.6*
NNC(=O)CN1C(=O)Nc2ccc(Cl)cc2C1c1ccccc1 (stereo unspecified),-0.3,1.6,-6.9,-16.4,45.4*,4.5
CC(C)(C)c1ccccc1OCCN1CCCC1,0.8,-13.4,-6.4,-32.1,31.8*,11.4
O=C(COC(=O)c1cc([N+](=O)[O-])ccc1NCCO)Nc1ccc2c(c1)OCO2,4.3,-7.9,-0.1,-5.0,-3.0,16.4
Cc1ccc(S(=O)(=O)/N=C2/NC(=O)/C(=C\c3cc(Br)cc(Br)c3O)S2)cc1,11.0,-9.3,35.5*,-5.4,1.0,14.3
NC(=O)c1nsc(C(=O)N(CC(=O)NC2CCCCC2)Cc2ccc(F)cc2)c1N,2.9,4.2,-0.2,-5.2,3.8,-1.3
O=C(/C=C/[C@H]1O[C@@H](n2ccc(=O)[nH]c2=O)[C@H](O)[C@@H]1O)N1CCN(CCc2ccccc2)CC1,0.6,-0.3,1.8,2.0,-6.5,3.5
COc1ccc(N2CCN(C(=O)CN3CCN(C(c4ccccc4)c4ccccc4)CC3)CC2)cc1,-0.1,-13.0,-8.7,-14.6,27.8*,3.8
CCN(C(=O)CSc1nnnn1C)c1c(N)n(Cc2ccccc2)c(=O)[nH]c1=O,1.9,-1.1,1.8,0.6,2.5,-4.3
Cc1csc(/C(=N\O)c2csc(C)n2)n1,2.1,0.8,0.4,20.6*,-2.6,9.7
c1ccc(-c2cc(-c3nc4ccccc4[nH]3)c3ccccc3n2)cc1,12.4,-18.2,0.0,-17.1,24.1,28.6*
Cn1nc(OC(=O)Nc2cccc(Cl)c2)cc1C(F)(F)F,15.4,-17.4,6.3,1.0,4.7,27.4*
CC(NCC(O)c1ccc([N+](=O)[O-])cc1)C12CC3CC(CC(C3)C1)C2 (stereo unspecified),3.9,-9.5,1.0,-14.5,19.3,6.4
Cc1ccc(S(=O)(=O)N[C@H](CNCc2ccccc2)C(C)C)cc1,1.2,1.2,0.1,-1.0,4.3,1.2

# Screening results (PubChem)
